The results in this text go back to ChEMBL document CHEMBL4699492, “Discovery of Novel Pyrazolo[3,4-b] Pyridine Derivatives with Dual Activities of Vascular Remodeling Inhibition and Vasodilation for the Treatment of Pulmonary Arterial Hypertension” (J Med Chem, 2020).

For data set [1], the system named is Pulmonary Artery Smooth Muscle Cells. The experiment in a line: Stimulation of sGC in HPASMC assessed as increase in intracellular cGMP level measured after 1 hr in absence of PDE5 inhibitor IBMX and presence of sGC inhibitor ODQ by cGMP-d2/europium cryptate reagent based HTRF assay. The class given is tissue-based. Conditions: Homo sapiens, filed as activator. A digest of the protocol: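 HPASMCs were suspended at 100,000 cells/mL in PBS with 0.2% BSA, with or without 10 µM ODQ. Compounds were added as a 6-point, 10-fold dilution series; the top 2× stock was 200 µM. Incubation was 1 h at room temperature, in triplicate. cGMP-d2 in lysis buffer and europium cryptate were then added for 1 h before HTRF reading. Three independent experiments.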

Data set [2] in a line: Effect on total Smad2/3 level in lungs of Sprague-Dawley rat model of hypoxia-induced pulmonary artery hypertension at 10 mg/kg, po administered daily for 2 weeks by Western blot analysis. The data set is classed as ADME, organism-based. Conditions: in vivo, 336 h. A digest of the protocol: (§1)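 Hypoxic PAH model in male SD rats (160-200 g) kept at 10% O2 for 4 weeks. Oral dosing at 10 mg/kg daily for 14 days, suspended in 0.5% CMC-Na; control and hypoxia groups received vehicle only. Lungs homogenized in RIPA with protease and phosphatase inhibitors. 30 µg protein run on 10% SDS-PAGE, then PVDF blotting, with β-actin as loading reference. Three independent runs.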
(In general: Immunoblotting shows a protein as a band on a membrane.)

Data set [3] in a line: Effect on total ACC level in lungs of Sprague-Dawley rat model of hypoxia-induced pulmonary artery hypertension at 10 mg/kg, po administered daily for 2 weeks by Western blot analysis. The class given is ADME, organism-based. Conditions: in vivo, 336 h. The method in brief: as §1
The species named for the next data set is Homo sapiens. The experiment in a line: Inhibition of CaMKKbeta phosphorylated recombinant human AMPK alpha1/beta1/gamma1 using 1-biotin as substrate incubated for 60 mins by HTRF assay. The settings on record: time 1.0 hrs. A digest of the protocol:
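Kinase reaction with 0.16 µM STK substrate 1-biotin, 0.8 mmol DTT, 4 mmol MgCl2, 4 µM ATP and compound, started by adding 1 ng/µl CaMKKβ-prephosphorylated AMPK (α1β1γ1). Ran 1 h at 37 °C, then Eu3+-cryptate STK antibody plus 57.5 nmol/L XL-665 for 1 h at room temperature. Activity read as the 665/620 ratio ×10000. Curves averaged from three independent experiments.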
A general note: Time-resolved FRET reads energy transfer from a long-lived donor to a nearby acceptor.

The source made the active and inactive calls. The rule behind the calls is not given here.

Take `Cc1ccccc1COc1nc2c(cc1-c1nc(N)cc(N)n1)c(C)nn2-c1ccccc1`: the result in data set [1] was Active. Besides, the Activity result in data set [2] and in data set [3] was “Non-Toxic” throughout. For the same compound, in the data set filed under Homo sapiens, the inhibition result was “Dose-dependent effect”.
